S100A4 MyoIIA: blocks human S100A4 binding to myosin IIA peptide | P26447 | S100A4/TAMRA-MyoIIA peptide fluorescence polarization | inhibition, % at 10.7 µM | actives 0.14% (n = 360,000);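 active = mean inhibition of at least 70% across replicates, with every replicate also reaching that level; inconclusive = mean inhibition reaches 70% but some replicates fall short; inactive = mean inhibition below 70%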
Target sequence (P26447 whole entry, looked up): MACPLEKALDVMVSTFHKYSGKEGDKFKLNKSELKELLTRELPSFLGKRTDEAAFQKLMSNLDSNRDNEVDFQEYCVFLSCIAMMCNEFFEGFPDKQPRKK
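Test system – S100A4 monomer (human) · Compound – single-point compound testing · Schedule – 5 min incubation before reading · Probe or stimulus – TAMRA-labelled myosin IIA heavy-chain peptide probe, 5 nM · Benchmarks – neutral control DMSO, positive control TFP · Medium – Calcium-containing HEPES buffer, pH 7.2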
PGC1a acetyl inh: PGC1a acetylation modulation, inhibitor mode. U2OS PGC1a acetylation, AlphaScreen anti-acetyl-lysine; with virally co-expressed GCN5 acetyltransferase. inhibition, % at 15.6 µM. actives 0.17% (n = 350,000). AID 651687;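 active = every replicate shows inhibition of at least 40%; inconclusive = mean inhibition at least 40% but some replicate below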;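 note: 0% = neutral control wells and 100% = positive control wells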
DENV2 CPE rescue: inhibitors of DENV2 cytopathic effect; CPE inhibition, % at 9.99 µM; actives 1.7% (n = 350,000); DENV2-infected cells, cytopathic effect rescue, plate reader; in the data active = CPE inhibition above about 20%, passing the limit was not always enough; inconclusive = no clear call, values can overlap the other calls; tested in BHK-21 cells;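 note: 0% = median of neutral control wells and 100% = median of positive control wells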
SIRT5 inh: blocks human SIRT5 desuccinylation of peptide; AID 652115; Purified SirT5, succinyl-peptide AMC, trypsin-coupled fluorescence; Q9NXA8; inhibition, % at 15 µM; actives 1.1% (n = 330,000); in the data active = inhibition above about 15%; inconclusive = no clear call, values can overlap the other calls
Target sequence (Q9NXA8 whole entry, looked up): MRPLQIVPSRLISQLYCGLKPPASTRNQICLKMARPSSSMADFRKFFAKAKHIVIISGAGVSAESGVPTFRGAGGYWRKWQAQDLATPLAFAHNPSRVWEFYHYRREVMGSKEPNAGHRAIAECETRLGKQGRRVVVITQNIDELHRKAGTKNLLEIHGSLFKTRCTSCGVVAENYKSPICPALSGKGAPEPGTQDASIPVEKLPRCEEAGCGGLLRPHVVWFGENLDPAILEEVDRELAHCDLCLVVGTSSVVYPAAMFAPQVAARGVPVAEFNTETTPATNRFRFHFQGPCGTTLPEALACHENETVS
Statin myotox sup: suppression of simvastatin myotoxicity. C2C12 myotubes + simvastatin, ATP luminescence, 48 h; scaled: DMSO 0, geranylgeraniol control 100. rescue of ATP level, % at 7.49 µM. actives 0.78% (n = 330,000);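 active = mean ATP rescue above about 67%, or every replicate alone reaching that limit, limit read from the data, passing the limit was not always enough; inconclusive = no clear call, values can overlap the other calls; inactive = mean under the limit and some replicate under it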;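 note: myotubes were challenged with 10 µM simvastatin during compound exposure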
The depositor's hits bear a star; ? = inconclusive; . = no result given. Sampled rows, rich in hits. Any-hit rate of the full collection: about 2.9%.

SMILES	S100A4 MyoIIA	PGC1a acetyl inh	DENV2 CPE rescue	SIRT5 inh	Statin myotox sup
COc1cccc(C(NC(C)=O)c2nc(/C=C/c3ccccc3)cs2)c1 (stereo unspecified)	-9	4	30*	.	0
Cc1ccc(S(=O)(=O)N2CCN(C(=O)COC(=O)Cc3ccc(F)cc3)CC2)c(C)c1	-1	3	0	4	-6
Cc1ccc(Cl)cc1-c1cc(C(=O)NCC2CCCCC2)[nH]n1	10	2	1	-5	-16
COc1cccc(-c2cnc3c(c2)C(=O)N([C@@H](C)CO)C[C@H](C)[C@@H](CN(C)CC2CCCC2)O3)c1	2	-14	-4	1	4
NC(=O)c1cc(-c2ccccc2)nc(N2CCOCC2)n1	.	10	.	.	86*
Cc1cccc(C(=O)O)c1O	1	-1	67*	.	5
COc1cccc(C2=CC(=O)C(C(C)(C)C)N2C(C)(C)C)c1 (stereo unspecified)	1	-10	41*	.	4
Cc1ccccc1-c1ccc2c(c1)O[C@H](CN(C)C(=O)Nc1ccc(F)cc1)[C@H](C)CN([C@H](C)CO)S2(=O)=O	4	14	-10	16*	-23
Cc1ccc(S(=O)(=O)N(C)C[C@H]2Oc3cc(C#Cc4ccncc4)ccc3S(=O)(=O)N([C@@H](C)CO)C[C@H]2C)cc1	-28	25	64*	18*	-37
Cc1cccnc1C(NC(=O)C1CCN(CCCc2ccccc2)CC1)c1ccc(Cl)cc1 (stereo unspecified)	-2	.	20*	2	-10
COc1cccc(-c2ccc3c(c2)O[C@H](CN(C)Cc2cncnc2)[C@H](C)CN([C@H](C)CO)S3(=O)=O)c1	-2	2	13	-2	-5
CC(=O)c1ccc(OC(=O)Cc2cccc3ccccc23)cc1	17	11	10	26*	25
COc1cccc(-c2ccc(C3[C@@H]4CN(S(=O)(=O)Cc5ccccc5)C[C@H]3N4)cc2)c1 (stereo partly specified)	.	-16	-3	.	.
CC(=O)N1[C@@H]2CN(S(=O)(=O)c3ccc(F)cc3)c3ccccc3[C@@H]2[C@@H]1CO	-1	1	4	-1	-13
COc1ccc(C2CC(=O)c3cnc(N)nc3C2)c(OC)c1 (stereo unspecified)	.	-1	.	.	106*
COCC(=O)N1[C@H](CO)[C@H](c2ccccc2-c2cccc(F)c2)[C@@H]1C#N	3	0	33*	7	.
Cc1cccc(S(=O)(=O)N2CCCCN3[C@H](CO)[C@@H](c4ccc(-c5ccccc5)cc4)[C@@H]3C2)c1	3	0	1	16*	.
Cc1noc(C)c1NC(=O)N(C)C[C@@H]1Oc2ccc(NC(=O)C3CCCCC3)cc2CC(=O)N([C@H](C)CO)C[C@H]1C	13	4	2	-3	18
CCC(=O)N1C[C@H](C)[C@@H](OC)CN(C)C(=O)c2ccc(NC(=O)c3ccccc3)cc2OC[C@@H]1C	-1	-4	-4	-1	3
Cc1nc(NC(=O)C2CC2)sc1C	-4	1	-8	22*	.
COc1ccc(NC(=O)CNC(=O)Cc2cccc3ccccc23)cc1	-39	4	-3	-2	9
O=S(=O)(O)c1cc(O)c(N=Nc2ccc(O)cc2O)c2ccccc12	19	1	1	31*	-3
NC(=O)CC(NC(=O)Cc1cccc2ccccc12)c1ccc(NCCc2ccc(F)cc2)c([N+](=O)[O-])c1 (stereo unspecified)	.	.	.	.	26
CC(C)NC(=O)Nc1ccc2c(c1)C(=O)N(C)[C@H]1CC[C@@H](CC(=O)NCC3CCCCC3)O[C@H]1CO2	11	0	35*	1	-6
O=C(C[C@H]1CC[C@H]2[C@@H](COC[C@@H](O)CN2C(=O)c2cccnc2)O1)NCc1ccc(Cl)cc1	-27	-6	-1	4	-5
SMILES	S100A4 MyoIIA	PGC1a acetyl inh	DENV2 CPE rescue	SIRT5 inh	Statin myotox sup
CNC[C@H]1OCCCC[C@@H](C)Oc2ccc(NS(=O)(=O)c3ccccc3)cc2C(=O)N([C@@H](C)CO)C[C@@H]1C	1	12	16	-1	10
CSc1nsc(/C=C/Nc2ccc(F)cc2)c1C#N	0	.	-2	6	.
C[C@@H]1CN([C@H](C)CO)C(=O)c2cccc(NC(=O)C3CCOCC3)c2O[C@@H]1CN(C)C(=O)Nc1ccc(C(F)(F)F)cc1	-5	-2	-4	0	9
CO[C@H]1CN(C)C(=O)c2cc(NC(C)=O)ccc2OC[C@@H](C)N(CCc2ccccc2)C[C@@H]1C	2	0	-2	1	-15
COc1ccc(C2=Nn3c(nnc3-c3ccccc3Cl)SC2)cc1OCC1CC1	-20	6	32*	.	-34
C[C@@H]1CN([C@@H](C)CO)C(=O)c2ccccc2-c2ccccc2CO[C@@H]1CN(C)C(=O)Nc1ccnc(N2CCOCC2)c1	-14	5	2	-3	-7
Cc1ccc(S(=O)(=O)Nc2ccc3c(c2)CC(=O)N([C@@H](C)CO)C[C@@H](C)[C@H](CN(C)Cc2ccncc2)O3)cc1	1	0	37*	-4	-19
CN1CCN(C(=O)C[C@H]2C[C@H]3c4cc(NC(=O)Nc5ccccc5)ccc4O[C@H]3[C@H](CO)O2)CC1	.	-3	5	.	0
Cn1cc(-c2cnc3c(NC=O)cc(-c4cccc(C(F)(F)F)c4)cn23)cn1	-8	.	27*	-2	-18
COc1ccccc1CNC(=O)C[C@H]1CC[C@H]2[C@@H](COc3ccc(NC(C)=O)cc3C(=O)N2C)O1	.	4	0	.	-20
O=C(Cc1ccccc1)N1CC(=O)N2[C@H](CO)[C@H](c3ccc(Br)cc3)[C@@H]2C1	-15	10	11	1	.
CO[C@H]1CN(C)C(=O)c2cc(NC(=O)c3ccccc3F)ccc2OC[C@H](C)NC[C@H]1C	41	-1	5	-1	12

Bioassay records deposited in PubChem by Broad Institute.
